In test [1] the test system is DU-145. Description: Cytotoxicity against human DU145 cells by SRB assay. The test is classed as functional. A general note: Sulforhodamine B stains cellular protein and so reports cell mass.
For test [2], the system named is SN12C. Put plainly: Cytotoxicity against human SN12C cells by SRB assay. The test is classed as functional.
The test system of test [3] is UACC-62. Put plainly: Cytotoxicity against human UACC62 cells by SRB assay. The test is classed as functional.
For test [4], the system named is HCT-116. Put plainly: Cytotoxicity against human HCT116 cells by SRB assay. The class given is functional.
The subject of test [5] is HOP-62. Put plainly: Cytotoxicity against human HOP62 cells by SRB assay. The class given is functional.
Test [6] addresses T1, DNA topoisomerase 1 (Homo sapiens) (UniProt P11387).
T1 sequence (whole entry): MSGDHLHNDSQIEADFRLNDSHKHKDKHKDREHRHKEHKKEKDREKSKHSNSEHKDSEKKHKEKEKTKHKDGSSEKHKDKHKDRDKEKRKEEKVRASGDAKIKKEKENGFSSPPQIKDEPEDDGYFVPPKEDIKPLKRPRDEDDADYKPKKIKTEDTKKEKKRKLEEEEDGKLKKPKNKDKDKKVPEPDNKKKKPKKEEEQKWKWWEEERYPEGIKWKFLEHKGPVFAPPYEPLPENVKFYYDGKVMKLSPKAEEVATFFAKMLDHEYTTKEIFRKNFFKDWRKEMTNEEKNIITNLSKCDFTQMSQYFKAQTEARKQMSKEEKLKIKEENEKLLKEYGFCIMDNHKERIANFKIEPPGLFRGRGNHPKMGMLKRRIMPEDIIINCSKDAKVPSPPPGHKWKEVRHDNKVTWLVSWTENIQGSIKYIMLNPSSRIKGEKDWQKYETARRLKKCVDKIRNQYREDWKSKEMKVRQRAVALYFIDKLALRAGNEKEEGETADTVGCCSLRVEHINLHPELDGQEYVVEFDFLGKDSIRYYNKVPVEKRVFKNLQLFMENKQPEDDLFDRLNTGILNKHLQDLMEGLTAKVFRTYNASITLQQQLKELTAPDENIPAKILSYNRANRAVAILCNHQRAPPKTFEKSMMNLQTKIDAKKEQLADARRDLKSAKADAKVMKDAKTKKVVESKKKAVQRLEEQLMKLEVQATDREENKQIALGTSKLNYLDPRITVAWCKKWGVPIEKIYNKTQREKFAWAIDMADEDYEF
Put plainly: Inhibition of human recombinant topoisomerase 1 using radiolabeled DNA as substrate at 100 uM after 20 mins by SDS-PAGE. Summed up: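 A 117 bp oligonucleotide was 3′-end-labelled with [α-32P]dGTP by Klenow fill-in. Reactions were stopped with 0.5% SDS and run on 20% denaturing polyacrylamide gels. Cleavage bands were scored visually on a semiquantitative scale.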

Test [7] is described as follows: Resistance ratio of GI50 for human mitoxantrone-resistant H460 cells to GI50 for human H460 cells. The class given is functional. Summed up: (§1)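 Relative resistance = GI50 in the resistant subline divided by GI50 in the parental line. Both GI50s came from 72 h continuous-exposure MTS growth assays, each based on at least two independent determinations.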
The nature of test [8]: Cytotoxicity against human mitoxantrone-resistant H460 cells after 72 hrs by MTT assay. The test is classed as functional. The conditions noted are these: NCI-H460, 72 h. Summed up:
(§2)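 Cells were seeded 24 h before dosing and exposed continuously for 72 h. Growth was read by colorimetric MTS assay and expressed relative to vehicle-treated controls set at 100. GI50 is the level giving 50% growth inhibition, from at least two independent determinations. HCT116 and siTop1 cells were kept in RPMI 1640/10% FBS with 100 μg/mL hygromycin; RC0.1 in RPMI 1640/10% FBS.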

Test [9] can be described thus: Resistance ratio of GI50 for vinblastine-resistant human KBV1 cells to GI50 for human KB 3.1 cells. The class given is functional.
Test [10] can be described thus: Cytotoxicity against human H460 cells after 72 hrs by MTT assay. The test is classed as functional. The following applies: NCI-H460, 72 h. Summed up: as §2
A general note: Formazan colour is commonly taken as a measure of viable cells.

A short description of test [11]: Cytotoxicity against vinblastine-resistant human KBV1 cells after 72 hrs by MTT assay. The conditions noted are these: KB-V1, 72 h. The test is classed as functional. Summed up:
as §2

A short description of test [12]: Cytotoxicity against human KB 3.1 cells after 72 hrs by MTT assay. The test is classed as functional. The conditions noted are these: KB 3-1, 72 h. Summed up: as §2
The test system of test [13] is HCT-116. Description: Resistance ratio of GI50 for human HCT116 cells transfected with Top1-siRNA to GI50 for human HCT116 cells. The class given is functional. Summed up: as §1
The subject of test [14] is HCT-116. Put plainly: Cytotoxicity against human HCT116 cells transfected with Top1-siRNA after 72 hrs by MTT assay. The conditions noted are these: HCT-116, 72 h. The test is classed as functional. Summed up: as §2
In test [15] the test system is HCT-116. Description: Cytotoxicity against human HCT116 cells after 72 hrs by MTT assay. The test is classed as functional. The following applies: HCT-116, 72 h. Summed up: as §2
For test [16], the system named is DU-145. Description: Resistance ratio of GI50 for human RC0.1 cells to GI50 for human DU145 cells. The test is classed as functional. Summed up: as §1
Test [17] in a line: Cytotoxicity against human RC0.1 cells after 72 hrs by MTT assay. The class given is functional. Summed up:
as §2

Test [18] deals with DU-145. Put plainly: Cytotoxicity against human DU145 cells after 72 hrs by MTT assay. The class given is functional. The conditions noted are these: DU-145, 72 h. Summed up: as §2
Test [19] relates to HCT-116. Description: Cell cycle arrest in human HCT116 cells assessed as accumulation at G2 phase at 1 uM incubated for 1 hr followed by compound washout measured after 6 to 48 hrs by propidium iodide staining-based FACS analysis. The class given is functional. Summed up:
(§3)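 HCT116 cells exposed to 1 μM drug for 1 h, then kept in drug-free medium for the stated times. Fixed cells were stained with propidium iodide and analysed by flow cytometry for DNA content histograms. Phase distributions were computed from the histograms.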
(In flow cytometry, cells or beads pass a laser one at a time.)

Test [20] concerns HCT-116. Description: Cell cycle arrest in human HCT116 cells assessed as accumulation at S phase at 1 uM incubated for 1 hr followed by compound washout measured after 3 hrs by propidium iodide staining-based FACS analysis. The class given is functional. Summed up:
as §3

Test [21] concerns HCT-116. Description: Cell cycle arrest in human HCT116 cells at 1 uM incubated for 1 hr followed by compound washout measured up to 1 hr by propidium iodide staining-based FACS analysis. The test is classed as functional. Summed up:
as §3

Test [22] relates to HCT-116. Description: Cell cycle arrest in human HCT116 cells at 1 uM after 1 hr by propidium iodide staining-based FACS analysis. The test is classed as functional. Summed up: as §3
Test [23] has as its target T1, DNA topoisomerase 1 (Homo sapiens). Put plainly: Inhibition of human recombinant topoisomerase 1 in human HCT116 cells assessed as DNA-protein cross linking at 1 uM incubated for 1 hr followed by compound washout measured after 1 hr. The conditions noted are these: HCT-116. The class given is cell-based. Summed up: (§4)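 In HCT116 cells, Top1 cleavage complexes were quantified as DNA–protein cross-links by alkaline elution, plotting the fraction of DNA retained on the filter against time. Persistence was read 1 h after drug removal. The negative control was untreated cells given 30 Gy irradiation to create strand breaks.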

Test [24] has the same target. Description: Inhibition of human recombinant topoisomerase 1 in human HCT116 cells assessed as DNA-protein cross linking at 1 uM after 1 hr. The test is classed as cell-based. The following applies: HCT-116. Summed up: as §4
Test [25] shares this target. Description: Inhibition of human recombinant topoisomerase 1 in human HCT116 cells assessed as reversal of topoisomerase 1-DNA cleavage complex stabilization at 1 uM incubated for 1 hr followed by compound washout measured after 24 hrs by DNA immunoblotting analysis. The test is classed as cell-based. The conditions noted are these: HCT-116. Summed up: (§5)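 10^6 HCT116 cells were treated with 1 μM for 1 h, and for reversal were held in drug-free medium for the set times. Cells were lysed with DNAzol and genomic DNA was isolated and sonicated. Serial dilutions were slot-blotted onto membranes and Top1–DNA complexes detected with the C21 anti-Top1 monoclonal antibody by immunoblotting (ICE method).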

Test [26] shares this target. Description: Inhibition of human recombinant topoisomerase 1 in human HCT116 cells assessed as reversal of topoisomerase 1-DNA cleavage complex stabilization at 1 uM incubated for 1 hr followed by compound washout measured up to 6 hrs by DNA immunoblotting analysis. The class given is cell-based. The conditions noted are these: HCT-116. Summed up: as §5
For test [27] the target is unchanged. Put plainly: Inhibition of human recombinant topoisomerase 1 in human HCT116 cells assessed as stabilization of topoisomerase 1-DNA cleavage complex at 1 uM after 1 hr by DNA immunoblotting analysis. The following applies: HCT-116. The class given is cell-based. Summed up:
as §5

The test system of test [28] is MCF7. Description: Cytotoxicity against human MCF7 cells by SRB assay. The test is classed as functional.
Test [29] has as its system OVCAR-3. Put plainly: Cytotoxicity against human OVCAR3 cells by SRB assay. The test is classed as functional.
Test [30] has as its system SF-539. Description: Cytotoxicity against human SF539 cells by SRB assay. The class given is functional.
For test [31], the target named is T1, DNA topoisomerase 1 (Homo sapiens). Description: Inhibition of human recombinant topoisomerase 1 using radiolabeled DNA as substrate at 0.1 to 100 uM after 20 mins by SDS-PAGE. Summed up: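 Baculovirus-purified human recombinant Top1 with ~2 nM of a 117 bp oligonucleotide, 3′-end-labeled with [α-32P]dGTP by Klenow fill-in. Drugs at 0.1, 1, 10, 100 μM; 25 °C, 20 min. Stopped with 0.5% SDS, run on 20% denaturing PAGE, phosphorimaged. Cleavage bands scored visually against camptothecin standard.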

Test [32] concerns HCT-116. Description: Induction of DNA damage in human HCT116 cells assessed as induction of histone gamma-H2AX level at 1 uM after 1 hr by flow cytometry.

The values that follow come from ChEMBL document CHEMBL3124896, “Optimization of the lactam side chain of 7-azaindenoisoquinoline topoisomerase I inhibitors and mechanism of action studies in cancer cells” (2014).

The source made the active and inactive calls. No cut-off for these calls is given here.

Regarding `COc1cc2c3c(n(C)c(=O)c2cc1OC)-c1cc2c(cc1C3=O)OCO2`, the GI50 – broadly, the concentration that inhibits growth by half – in test [1] worked out at 37000 nM; in [2] it was 68000 nM; in test [3], 4200 nM; in test [4], 35000 nM; in [5], 1300 nM. Besides, the inhibition result in test [6] is “Active”.

For the compound `COc1cnc2c(c1)C(=O)c1c-2n(CCCn2ccnc2)c(=O)c2cc([N+](=O)[O-])ccc12.Cl`, the RatioGI50 in test [7] is reported as 19.05; in test [9] it was 1.02; in [13], 3.24; in [16], >21.88. The GI50 was 417 nM in [8]; 21.9 nM in test [10]; 427 nM in [11]; 417 nM in test [12]; 70.8 nM in [14]; 21.9 nM in test [15]. The GI50 in [17] was > 1000 nM; in test [18], 45.7 nM; in test [1] it was < 10 nM; in test [28] it was < 10 nM; in test [2], < 10 nM; in test [29], 25 nM. Also, the GI50 in test [3], in [30], in test [4] and in test [5] was < 10 nM in each case. Moreover, the result in [19], in [20], in test [21] and in test [22] was Active. Besides, the inhibition entry in [23], in test [24], in [25], in test [26], in test [27] and in [31] was “Active” in each case. In addition, in test [32], the Activity was 37.3%.
